Source: PubChem BioAssay
Apaf1 inhib – inhibitors of human Apaf-1 apoptosome | O14727 | inhibition, % at 20 µM | reconstituted apoptosome caspase-3 activity, DEVD-Rh110 fluorescence | 330,000 tested, 0.71% active; active means inhibition of at least 40% at 20 µM
Target sequence (O14727 whole entry, looked up): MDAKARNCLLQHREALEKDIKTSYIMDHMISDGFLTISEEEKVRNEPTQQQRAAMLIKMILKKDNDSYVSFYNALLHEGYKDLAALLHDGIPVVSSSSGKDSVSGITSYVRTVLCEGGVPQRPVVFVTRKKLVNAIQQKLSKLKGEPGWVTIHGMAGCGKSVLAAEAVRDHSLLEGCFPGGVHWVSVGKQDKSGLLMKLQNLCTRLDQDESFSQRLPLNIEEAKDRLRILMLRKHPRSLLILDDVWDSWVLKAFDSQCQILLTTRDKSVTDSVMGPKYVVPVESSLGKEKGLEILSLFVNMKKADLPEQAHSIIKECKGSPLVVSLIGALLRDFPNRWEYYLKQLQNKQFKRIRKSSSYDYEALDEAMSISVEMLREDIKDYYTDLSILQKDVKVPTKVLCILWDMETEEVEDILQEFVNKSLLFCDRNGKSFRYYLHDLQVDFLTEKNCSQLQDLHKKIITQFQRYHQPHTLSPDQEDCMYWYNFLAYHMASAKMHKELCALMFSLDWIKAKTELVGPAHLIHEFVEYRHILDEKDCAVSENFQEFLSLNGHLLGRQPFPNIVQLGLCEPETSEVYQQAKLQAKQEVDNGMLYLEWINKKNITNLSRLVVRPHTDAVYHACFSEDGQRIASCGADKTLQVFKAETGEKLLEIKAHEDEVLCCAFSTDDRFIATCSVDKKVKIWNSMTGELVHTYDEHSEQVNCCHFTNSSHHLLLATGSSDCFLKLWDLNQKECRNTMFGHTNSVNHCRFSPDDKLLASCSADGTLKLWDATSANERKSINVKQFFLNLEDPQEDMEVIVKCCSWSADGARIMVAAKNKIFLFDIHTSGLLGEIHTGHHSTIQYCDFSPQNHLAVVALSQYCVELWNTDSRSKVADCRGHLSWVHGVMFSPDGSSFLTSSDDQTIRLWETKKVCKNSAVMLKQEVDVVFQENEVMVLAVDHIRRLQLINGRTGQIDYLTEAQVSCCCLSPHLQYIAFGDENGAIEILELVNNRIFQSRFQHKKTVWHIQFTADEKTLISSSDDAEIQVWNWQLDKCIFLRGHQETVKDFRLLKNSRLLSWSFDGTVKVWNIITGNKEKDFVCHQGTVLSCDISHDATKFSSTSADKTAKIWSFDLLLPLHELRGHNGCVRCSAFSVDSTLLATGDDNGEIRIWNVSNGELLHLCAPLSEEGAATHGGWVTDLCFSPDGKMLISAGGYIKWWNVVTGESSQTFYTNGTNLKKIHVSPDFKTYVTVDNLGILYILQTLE
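Material: reconstituted apoptosome with Apaf-1, cytochrome c, caspase-9, procaspase-3, dATP / Buffer or medium: pH 7.5 Hepes buffer with CHAPS, BSA, DTT / Also added: cytochrome c with DEVD-Rh110 / Schedule: compound with Apaf-1, dATP, procaspase-3 30 min, then 50 min reaction, room temperature / Technique: rhodamine 110 fluorescence at Ex 480/Em 540 nm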
M18AAP inhibitor – blocks P. falciparum M18 aspartyl aminopeptidase; recombinant PfM18AAP, H-Glu-NHMec fluorogenic cleavage; inhibition, % at 7.35 µM; 290,000 tested, 1.2% active;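 active means inhibition above the campaign mean inhibition over all tested compounds plus 3 SD, cut at about 28% in these data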
UBC13 inh – inhibitors of human UBC13 polyubiquitin chain formation | P61088 | TR-FRET | inhibition, % at 20 µM | 330,000 tested, 0.47% active; in the data active means inhibition above about 45%, passing the limit was not always enough
PfGluPho inh – PfG6PD (Plasmodium falciparum) enzyme inhibition | 350,000 tested, 0.78% active | inhibition, % at 20 µM | PfGluPho enzyme, NADPH resazurin-diaphorase fluorescence | AID 504690;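 active means inhibition reaching at least a set limit at 20 µM in the primary screen, cut at about 59% in these data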
EBNA-1 inhibitor – blocks EBNA-1 binding to DNA; EBNA-1 DNA binding, fluorescence polarization; 300,000 tested, 0.34% active; inhibition, % at 14.8 µM; in the data active means inhibition above about 28%
ZTA counter – blocks Epstein-Barr virus ZTA, an EBNA-1 counter-screen | P03206 | 320,000 tested, 0.15% active | inhibition, % at 11 µM | ZTA-DNA binding, fluorescence polarization | AID 2234; in the data active means inhibition above about 33%
Numbers stand for hits; 0 = inactive; - = no result shown; + = active, no number. Compounds with a hit are over-represented: about 2.9% of the library has one in this group of screens.

SMILES	Apaf1 inhib	M18AAP inhibitor	UBC13 inh	PfGluPho inh	EBNA-1 inhibitor	ZTA counter
O=C(Nc1ccc(C(=O)O)cc1)/C(=C\c1ccco1)NC(=O)c1ccccc1Cl	0	30	0	0	0	0
COC(=O)N/N=C/c1cn(Cc2ccc(F)cc2)c2ccccc12	0	0	0	0	0	0
CC(=O)[C@@H]1[C@@H]2C(=O)N(Cc3ccccc3)C(=O)[C@@H]2C2c3ccccc3C=CN21 (stereo partly specified)	67	0	0	0	0	0
CCOC(=O)c1c(NC(=O)CSc2nc3ccccc3s2)sc(C)c1C	0	30	0	0	0	0
CCOc1ccc(N2CC(C(=O)NCc3ccco3)CC2=O)cc1 (stereo unspecified)	0	0	0	0	0	0
COc1cccc(C(=O)NNC2=CC(=O)CC(C)(C)C2)c1	0	31	0	0	0	0
OC(CNCC1CCCO1)COc1ccc(OCC(O)CNCC2CCCO2)cc1 (stereo unspecified)	0	0	0	0	0	0
COc1ccc(CNS(=O)(=O)c2ccc(F)c(C(=O)Nc3ccccc3OC)c2)cc1	0	0	0	0	0	0
O=C(NCC(F)(F)F)c1ccc(S(=O)(=O)Nc2ccccc2N2CCCC2)cc1	54.2	-	0	0	-	-
COc1ccccc1-c1nnc2n1N=C(c1ccc(O)c(O)c1)CS2	0	69	0	0	0	0
C[C@@H]1CN([C@H](C)CO)S(=O)(=O)c2ccc(Br)cc2O[C@H]1CN(C)C(=O)C1CCCCC1	-	-	-	0	-	-
COc1ccc(S(=O)(=O)Oc2c(OC)cc(C(=S)N3CCOCC3)cc2OC)cc1	0	28	0	0	0	0
Cn1c(=O)c2c(nc(CN3CCN(Cc4ccccc4)CC3)n2Cc2cccc(Cl)c2)n(C)c1=O	0	0	0	0	0	0
C/C(CCN1CCc2nc(-c3ccccc3)c(-c3ccccc3)cc2C1)=N\OC[C@@H](C)[C@H](OCc1ccccc1)C(C)C	47	0	0	0	0	0
C#CCOCCOCCOCCNc1nc(N2CCN(C(=O)[C@H](CCCCN)n3cc(C(N)CC(C)C)nn3)CC2)nc(N2CCN(C(=O)[C@H](CCC(=O)O)n3cc(C(N)[C@H](C)CC)nn3)CC2)n1 (stereo partly specified)	0	0	0	0	0	0
C/C(=N\NC(=O)Cc1cccn1C)c1cccs1	0	0	0	0	0	0
O=C1CSC(=S)N1/N=C/c1cc(Br)c(O)c(Br)c1	-	40	-	0	0	0
Cc1nc(Nc2ccc(S(N)(=O)=O)cc2)sc1-c1ccccc1	0	0	0	0	0	0
COc1ccccc1CNC(=O)CSc1ncc(C(=O)Nc2ccccc2)c(=O)n1C	0	-	65	0	0	0
CC(C)C1C(C#N)=C(N)SC(N)=C1C#N	0	0	0	0	0	0
Nc1cc(C(=O)O)c(N)c2c1C(=O)c1ccccc1C2=O	0	0	0	0	145.8	+
CC1=C(C)/C(=N\OS(=O)(=O)c2ccccc2)C=CC1=O	0	0	0	112	0	0
C/C(=N\NC(=S)Nc1ccccc1C)c1ccc(O)cc1	0	0	50	0	0	0
O=C(O)C1CSC(c2coc3ccccc3c2=O)N1 (stereo unspecified)	0	29	0	0	0	0
Cc1ccc(NC(=O)C2=CC=CN3CCS(=O)(=O)N=C23)cc1	0	-	0	0	-	0
SMILES	Apaf1 inhib	M18AAP inhibitor	UBC13 inh	PfGluPho inh	EBNA-1 inhibitor	ZTA counter
CC1(OC(=O)CCc2ccccc2)C(=O)C=C2C=C(c3ccsc3)OC=C2C1=O (stereo unspecified)	0	-	0	-	0	0
c1csc(-c2ccn[nH]2)c1	0	0	0	0	0	0
Nc1ccc(N2CCCCCC2)cc1	92.9	0	0	-	92.6	164.6
O=C(O)c1ccc(N/N=C/C=C/c2ccccc2[N+](=O)[O-])cc1	0	41	0	0	0	0
O=C(/C=C/c1ccc([N+](=O)[O-])cc1)c1ccco1	0	0	0	0	0	0
CCn1c(=O)c(-c2cc(=O)[nH][nH]2)c(O)c2ccccc21	0	30.5	0	0	0	0
CCCC(=O)Nc1cc(C(=O)O)ccc1Sc1ccccc1	0	0	0	0	0	0
O=[N+]([O-])c1ccccc1S(=O)(=O)N1CCCC(C(F)(F)F)C1 (stereo unspecified)	0	0	0	0	0	0
CCN(CC)S(=O)(=O)c1ccc(N2CCOCC2)c(NC(=O)COc2ccc(C#N)cc2)c1	0	0	0	0	0	0
Clc1ccc(Cl)c(-c2ccc(/C=N/c3ncn[nH]3)o2)c1	0	30	0	0	0	0
C[C@](N)(Cc1ccc(O)c(O)c1)C(=O)O	-	65	-	0	-	-
COC/C=C/C1=CC2=CC(=O)C(C)(OC(=O)c3cnc4ccccc4n3)C(=O)C2=CN1CC(C)C (stereo unspecified)	41	-	0	0	0	0
